Consider six compounds from ChEMBL document CHEMBL1153017 (Bioorg Med Chem, 2009).

Data set [1] can be described thus: Chemical stability in HCl buffer of pH 1.2 simulating gastric fluid. The note with it: simulated gi fluid. The format is physicochemical. The essentials:
(§1)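 Hydrolysis run in pH 1.2 HCl buffer or pH 7.4 phosphate buffer, each with 1% Tween 20 and ionic strength 0.2 (KCl). Started by adding 200 µL of a 3 mg/mL methanol or acetonitrile stock to 9.8 mL of prewarmed buffer, held at 37 °C. Aliquots (20 µL) taken over time; remaining ester measured by HPLC.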

A short description of data set [2]: Chemical stability in phosphate buffer of pH 7.4 simulating intestinal fluid. The note with it: simulated gi fluid. The format is physicochemical. Put shortly:
as §1

The species named for a further data set is Homo sapiens. Put plainly: Stability in human plasma assessed as hydrolysis half life.
For data set [3], the system named is Rattus norvegicus. The data set is described as follows: Gastrointestinal toxicity in Wistar rat assessed as complete damage of mucosal layer and ulceration of submucosal cells at dose equivalent to 150 mg/kg of ibuprofen, po after 24 hrs by electron microscopy. It is filed as organism-based, Submucosa. More on the design: dose 150 mg/kg, route oral. As to conditions: in vivo. The essentials: (§2)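 Male Wistar rats (150–200 g), three per group, fasted 12 h with water available. Given a daily oral dose in 0.5% CMC (1 mL suspension) for four successive days; control group got vehicle. Food withheld until 24 h after the last dose, then rats killed. Stomachs opened along the greater curvature, rinsed in saline, and random specimens examined by scanning electron microscopy after glutaraldehyde/osmium fixation, ethanol dehydration and amyl acetate.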

The test system of data set [4] is Rattus norvegicus. The data set is described as follows: Antiinflammatory activity in Wistar rat assessed as inhibition of carrageenan-induced paw edema at 150 mg/kg, po administered 30 mins before carrageenan challenge measured after 5 hrs. The format is functional. Put shortly:
(§3)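 Rats dosed orally with a suspension in 0.5% w/v aqueous carboxymethyl cellulose; controls got vehicle alone. 30 min later, 0.1 mL of fresh 1% carrageenan in normal saline injected subplantar into the right hind paw. Paw thickness measured by skin caliper at 0.5, 1, 2, 3, 4 and 5 h. % edema inhibition = [(VR−VL)control − (VR−VL)treated]/(VR−VL)control × 100. Values are means ± SEM.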
(The carrageenan paw model is a standard test of acute inflammation.)

Data set [5] has as its system Rattus norvegicus. The data set is described as follows: Gastrointestinal toxicity in Wistar rat assessed as complete damage of mucosal layer and ulceration of submucosal cells at 150 mg/kg, po after 24 hrs by electron microscopy. The note with it: in vivo. The format is organism-based, Submucosa. Also noted: dose 150 mg/kg, route oral. Put shortly: as §2
In data set [6] the test system is Rattus norvegicus. The data set is described as follows: Antiinflammatory activity in Wistar rat assessed as inhibition of carrageenan-induced paw edema at 150 mg/kg, po administered 30 mins before carrageenan challenge measured after 0.5 hrs. It is filed as functional. Put shortly:
as §3

Data set [7] concerns Rattus norvegicus. The data set is described as follows: Antiinflammatory activity in Wistar rat assessed as inhibition of carrageenan-induced paw edema at 150 mg/kg, po administered 30 mins before carrageenan challenge measured after 1 hr. The format is functional. The essentials:
as §3

Data set [8] deals with Rattus norvegicus. Put plainly: Antiinflammatory activity in Wistar rat assessed as inhibition of carrageenan-induced paw edema at 150 mg/kg, po administered 30 mins before carrageenan challenge measured after 2 hrs. The format is functional. Put shortly:
as §3

Data set [9] concerns Rattus norvegicus. The data set is described as follows: Antiinflammatory activity in Wistar rat assessed as inhibition of carrageenan-induced paw edema at 150 mg/kg, po administered 30 mins before carrageenan challenge measured after 3 hrs. The format is functional. Put shortly: as §3
Data set [10] deals with Rattus norvegicus. Put plainly: Antiinflammatory activity in Wistar rat assessed as inhibition of carrageenan-induced paw edema at 150 mg/kg, po administered 30 mins before carrageenan challenge measured after 4 hrs. The format is functional. Put shortly:
as §3

Data set [11] relates to Rattus norvegicus. The data set is described as follows: Antiinflammatory activity in Wistar rat assessed as inhibition of carrageenan-induced paw edema at 20 mg/kg, po administered 30 mins before carrageenan challenge measured after 0.5 hrs. The format is functional. The essentials: as §3
The subject of data set [12] is Rattus norvegicus. The data set is described as follows: Antiinflammatory activity in Wistar rat assessed as inhibition of carrageenan-induced paw edema at 20 mg/kg, po administered 30 mins before carrageenan challenge measured after 1 hr. The format is functional. The essentials: as §3
The test system of data set [13] is Rattus norvegicus. Put plainly: Antiinflammatory activity in Wistar rat assessed as inhibition of carrageenan-induced paw edema at 20 mg/kg, po administered 30 mins before carrageenan challenge measured after 2 hrs. It is filed as functional. The essentials: as §3
Data set [14] concerns Rattus norvegicus. Put plainly: Antiinflammatory activity in Wistar rat assessed as inhibition of carrageenan-induced paw edema at 20 mg/kg, po administered 30 mins before carrageenan challenge measured after 3 hrs. It is filed as functional. Put shortly:
as §3

Data set [15] concerns Rattus norvegicus. Put plainly: Antiinflammatory activity in Wistar rat assessed as inhibition of carrageenan-induced paw edema at 20 mg/kg, po administered 30 mins before carrageenan challenge measured after 4 hrs. It is filed as functional. The essentials: as §3
The test system of data set [16] is Rattus norvegicus. The data set is described as follows: Antiinflammatory activity in Wistar rat assessed as inhibition of carrageenan-induced paw edema at 20 mg/kg, po administered 30 mins before carrageenan challenge measured after 5 hrs. It is filed as functional. Put shortly: as §3
The species named for data set [17] is Rattus norvegicus. Put plainly: animal or person. As to conditions: Wistar, po, read-out: INH.
For data set [18], the species on record is Rattus norvegicus. The data set is described as follows: animal or person. As to conditions: Wistar, po, read-out: INH. This is another data set of the same source.
For data set [19], the species on record is Rattus norvegicus. The data set is described as follows: animal or person. The note with it: Wistar, po, read-out: INH. This is another data set of the same source.
For data set [20], the species on record is Rattus norvegicus. The data set is described as follows: animal or person. The note with it: Wistar, po, read-out: INH. This is another data set of the same source.
The species entered for data set [21] is Rattus norvegicus. Put plainly: animal or person. The note with it: Wistar, po, read-out: INH. This is another data set of the same source.
For data set [22], the species on record is Rattus norvegicus. The data set is described as follows: animal or person. The note with it: Wistar, po, read-out: INH. The source holds these as a separate data set.

In the case of `COc1ccc2cc(C(C)C(=O)OCn3c(=O)oc4ccc(Cl)cc43)ccc2c1` (stereo not drawn), the Stability entry in data set [1] is “Stable”; in data set [2] it was 1 days. The half-life in the data set listed under Homo sapiens turned out to be 34 min.
As for `CC(C)Cc1ccc(C(C)C(=O)OCn2c(=O)oc3ccc(Cl)cc32)cc1` (stereo not drawn), in the data set on Rattus norvegicus [3], the Activity entry is recorded as “Non-toxic”. The Stability entry in data set [1] is “Stable”; in data set [2], 1 days. In the data set filed under Homo sapiens, the half-life was 37 min.
Consider `Cc1cccc(Nc2ccccc2C(=O)OCn2c(=O)oc3ccc(Cl)cc32)c1C`, for which the figures for the Stability result in data set [1] and in [2] were “Stable” and 1 days, respectively.
As to `CC(C)Cc1ccc(C(C)C(=O)O)cc1` (stereo not drawn) [IBUPROFEN], the inhibition in vivo at 150 mg/kg with Rattus norvegicus [4] amounted to 41.7%; in the data set on Rattus norvegicus [6], 16.7%; in the data set on Rattus norvegicus [7] it was 16.7%; in the data set on Rattus norvegicus [8] it was 45.8%; with Rattus norvegicus [9], 62.5%; in the data set on Rattus norvegicus [10], 50%. Further, the Activity entry in the data set with Rattus norvegicus [5] is on record as “Toxic”.
In the case of `Cc1cccc(Nc2ccccc2C(=O)O)c1C` [MEFENAMIC ACID], the inhibition in vivo at 20 mg/kg with Rattus norvegicus [11] came to 16.7%; in the data set with Rattus norvegicus [12] it was 18.3%; in the data set on Rattus norvegicus [13] it was 33.3%; with Rattus norvegicus [14], 41.7%; in the data set with Rattus norvegicus [15], 45.8%; in the data set on Rattus norvegicus [16] it was 33.3%.
Consider `COc1ccc2cc([C@H](C)C(=O)O)ccc2c1` [NAPROXEN], for which the inhibition in vivo at 40 mg/kg in the data set filed under Rattus norvegicus [17] is 9.4%; in the data set listed under Rattus norvegicus [18], 16.3%; in the data set filed under Rattus norvegicus [19] it was 28.1%; in the data set listed under Rattus norvegicus [20], 46.9%; in the data set filed under Rattus norvegicus [21], 37.5%; in the data set filed under Rattus norvegicus [22] it was 18.8%.

One may read the half-life as the time needed for the level to fall by half in the phase considered.
